Measurements taken from ChEMBL document CHEMBL1122281, “Synthesis and antifilarial activity of N-[4-[[4-alkoxy-3-[(dialkylamino)methyl]phenyl]amino]- 2-pyrimidinyl]-N'-phenylguanidines” (J Med Chem, 1983).

Columns and labels:
[1] = tested on: Litomosoides carinii; assay: (§1) Antifilarial activity against Litomosoides carinii infections in the Jird at dose 100 mg/kg administered subcutaneously; assay type: functional; details: route subcutaneous
Method in brief: (§2)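 L. carinii-infected jirds were dosed. Survivors were killed 55–70 days after the first dose, and the pleural and peritoneal cavities were searched for adult worms. Live worms at autopsy were scored as a percentage relative to sham-dosed controls. Adult worm reduction above 60% was the activity criterion.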

[2] = tested on: Litomosoides carinii; assay: Antifilarial activity against Litomosoides carinii infections in the Jird at dose 25 mg/kg administered orally; assay type: functional; details: route oral; method in brief: as §2
[3] = tested on: Litomosoides carinii; assay: Antifilarial activity against Litomosoides carinii infections in the Jird at dose 25 mg/kg administered subcutaneously; assay type: functional; details: route subcutaneous; method in brief: as §2
[4] = tested on: Litomosoides carinii; assay: Antifilarial activity against Litomosoides carinii infections in the Jird at dose 100 mg/kg administered orally; assay type: functional; details: route oral; method in brief: as §2
[5] = tested on: Litomosoides carinii; assay: Antifilarial activity against Litomosoides carinii infections in the Jird at dose 3 mg/kg administered orally; assay type: functional; details: route oral; method in brief: as §2
[6] = Antifilarial activity against Litomosoides carinii infections in the Jird at dose 100 mg/kg administered subcutaneously; two or more animals died prematurely considered to be drug toxicity.; assay type: organism-based, Meriones unguiculatus; design: dose 100 mg/kg, route subcutaneous; details: gerbil, in vivo, sc
Method in brief: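 Jirds infected with Litomosoides carinii. Surviving animals killed 55–70 days after first drug dose; pleural and peritoneal cavities searched for adult worms. Live worm count at autopsy scored as percentage relative to sham-dosed controls. Activity criterion: adult worm reduction exceeding 60%.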

[7] = tested on: Litomosoides carinii; assay: Antifilarial activity against Litomosoides carinii infections in the Jird at dose 6 mg/kg administered subcutaneously; assay type: functional; details: route subcutaneous; method in brief: as §2
[8] = tested on: Litomosoides carinii; assay: Antifilarial activity against Litomosoides carinii infections in the Jird at dose 0.5 mg/kg administered orally; assay type: functional; details: route oral; method in brief: as §2
[9] = tested on: Litomosoides carinii; assay: as §1; assay type: functional; details: route subcutaneous; method in brief: as §2; remark: listed apart in the source
[10] = tested on: Litomosoides carinii; assay: Antifilarial activity against Litomosoides carinii infections in the Jird at dose 12 mg/kg administered orally; assay type: functional; details: route oral; method in brief: as §2
[11] = tested on: Litomosoides carinii; assay: Antifilarial activity against Litomosoides carinii infections in the Jird at dose 50 mg/kg administered orally; assay type: functional; details: route oral; method in brief: as §2
[12] = tested on: Litomosoides carinii; assay: Antifilarial activity against Litomosoides carinii infections in the Jird at dose 400 mg/kg administered orally; assay type: functional; details: route oral; method in brief: as §2
[13] = tested on: Litomosoides carinii; assay: Antifilarial activity against Litomosoides carinii infections in the Jird at dose 400 mg/kg administered subcutaneously; assay type: functional; details: route subcutaneous; method in brief: as §2
[14] = tested on: Litomosoides carinii; assay: Antifilarial activity against Litomosoides carinii infections in the Jird at dose 200 mg/kg administered orally; assay type: functional; details: route oral; method in brief: as §2
[15] = tested on: Litomosoides carinii; assay: Antifilarial activity against Litomosoides carinii infections in the Jird at dose 100 mg/kg administered subcutaneously; details: route subcutaneous
[16] = tested on: Litomosoides carinii; assay: Antifilarial activity against Litomosoides carinii infections in the Jird at dose 600 mg/kg administered orally; assay type: functional; details: route oral; method in brief: as §2
[17] = tested on: Litomosoides carinii; assay: Antifilarial activity against Litomosoides carinii infections in the Jird at dose 200 mg/kg administered subcutaneously; assay type: functional; details: route subcutaneous; method in brief: as §2
[18] = tested on: Litomosoides carinii; assay: Antifilarial activity against Litomosoides carinii infections in the Jird at dose 50 mg/kg administered subcutaneously; assay type: functional; details: route subcutaneous; method in brief: as §2
[19] = tested on: Litomosoides carinii; assay: Antifilarial activity against Litomosoides carinii infections in the Jird at dose 6.25 mg/kg administered subcutaneously; assay type: functional; details: route subcutaneous; method in brief: as §2
[20] = tested on: Litomosoides carinii; assay: Antifilarial activity against Litomosoides carinii infections in the Jird at dose 1.56 mg/kg administered subcutaneously; assay type: functional; details: route subcutaneous; method in brief: as §2
[21] = tested on: Litomosoides carinii; assay: Antifilarial activity against infections of Litomosoides carinii in the Jird by oral route(dose (mg/kg) is given in parentheses); assay type: functional; method in brief: as §2

SMILES	Reduction of live worms [1] [%]	Reduction of live worms [2] [%]	Reduction of live worms [3] [%]	Reduction of live worms [4] [%]	Reduction of live worms [5] [%]	Reduction of live worms [8] [%]	also measured
CCN(CC)Cc1cc(Nc2ccnc3cc(Cl)ccc23)ccc1O.Cl	100	71	61	72	–	–	–
CCN(CC)Cc1cc(Nc2cc(C(F)(F)F)nc(/N=C(\N)Nc3ccc(Cl)c(Cl)c3)n2)ccc1OC	100	100	100	–	100	–	–
CCNCc1cc(Nc2cc(C(F)(F)F)nc(/N=C(\N)Nc3ccc(Cl)cc3)n2)ccc1OC	–	94	100	100	81	–	Animals dead [6]: > 2; Reduction of live worms [7]: 92%
CCN(CC)Cc1cc(Nc2cc(C(F)(F)F)nc(/N=C(\N)Nc3ccc(C(F)(F)F)cc3)n2)ccc1O	100	100	–	100	98	22	–
CCN(C)Cc1cc(Nc2cc(C(F)(F)F)nc(/N=C(\N)Nc3ccc(Cl)c(Cl)c3)n2)ccc1O	100	100	100	–	97	100	–
CCNCc1cc(Nc2nc(/N=C(\N)Nc3ccc(Cl)c(Cl)c3)nc3c2CCCC3)ccc1OC	–	–	69	–	–	–	Animals dead [6]: > 2
CCN(CC)Cc1cc(Nc2cc(C)nc(/N=C(\N)Nc3cc(Cl)cc(Cl)c3)n2)ccc1O	68	–	–	–	–	–	Reduction of live worms [9]: 0%; Animals dead [6]: > 2
CCN(CC)Cc1cc(Nc2cc(C(F)(F)F)nc(/N=C(\N)Nc3ccc(Cl)cc3)n2)ccc1O	–	–	–	–	100	100	Reduction of live worms [10]: 100%; Reduction of live worms [11]: 100%
CN1CCN(Cc2cc(Nc3cc(C(F)(F)F)nc(/N=C(\N)Nc4ccc(Cl)c(Cl)c4)n3)ccc2O)CC1	–	100	–	100	0	–	Reduction of live worms [12]: 100%; Animals dead [6]: > 2; Reduction of live worms [13]: 99%; Reduction of live worms [14]: 100%
CCOc1ccc(Nc2nc(/N=C(\N)Nc3ccc(Cl)c(Cl)c3)nc3c2CCCC3)cc1CN(CC)CC	–	54	–	–	–	–	Animals dead [6]: > 2; Reduction of live worms [15]: 0%
CCCCN(CC)CCNc1cc(C)nc(/N=C(\N)Nc2ccc(Cl)c(Cl)c2)n1	–	–	–	–	–	–	Reduction of live worms [16]: 66%
CN(C)Cc1cc(Nc2cc(C(F)(F)F)nc(/N=C(\N)Nc3ccc(Cl)c(Cl)c3)n2)ccc1O	–	100	–	100	90	100	–
COc1ccc(Nc2cc(C(F)(F)F)nc(/N=C(\N)Nc3ccc(Cl)cc3)n2)cc1CN1CCCC1	–	–	–	–	99	100	Reduction of live worms [10]: 100%; Reduction of live worms [11]: 100%
CCNCc1cc(Nc2cc(C(F)(F)F)nc(/N=C(\N)Nc3ccc(Cl)c(Cl)c3)n2)ccc1O	100	100	100	–	97	97	–
CN1CCN(Cc2cc(Nc3cc(C(F)(F)F)nc(/N=C(\N)Nc4ccc(C(F)(F)F)cc4)n3)ccc2O)CC1	–	40	–	100	5	–	Reduction of live worms [17]: 96%
CCN(CC)C(=O)N1CCN(C)CC1 [DIETHYLCARBAMAZINE]	100	–	–	–	–	–	Reduction of live worms [18]: 89%
COC(=O)Nc1nc2cc(C(=O)c3ccccc3)ccc2[nH]1 [MEBENDAZOLE]	–	–	100	–	–	–	Reduction of live worms [19]: 100%; Reduction of live worms [20]: 97%
Cc1ccc(C(=O)Nc2ccc(S(=O)(=O)O)c3cc(S(=O)(=O)O)cc(S(=O)(=O)O)c23)cc1NC(=O)c1cccc(NC(=O)Nc2cccc(C(=O)Nc3cc(C(=O)Nc4ccc(S(=O)(=O)O)c5cc(S(=O)(=O)O)cc(S(=O)(=O)O)c45)ccc3C)c2)c1 [SURAMIN]	–	–	–	–	–	–	Reduction of live worms [21]: 98%
